We go through 28 compounds from ChEMBL document CHEMBL4619817, “Stereochemical Differences in Fluorocyclopropyl Amides Enable Tuning of Btk Inhibition and Off-Target Activity” (ACS Med Chem Lett, 2020).

A short description of data set [1]: Lipophilicity, logD of compound at 7.4 by the LC/MS based microscale shake flask method. The format is physicochemical. The note with it: octanol/water, pH 7.4. A digest of the protocol:
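LogD measured by high-throughput microscale shake flask with LC tandem MS quantitation.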

Data set [2] in a line: Metabolic stability in human liver microsomes assessed as intrinsic clearance at 1 uM measured upto 60 mins by LC-MS/MS analysis. It is filed as ADME, Microsome. The following applies: read-out: CLH.
Data set [3] can be described thus: Metabolic stability in rat liver microsomes assessed as intrinsic clearance at 1 uM measured upto 60 mins by LC-MS/MS analysis. The format is ADME, Microsome. The following applies: read-out: CLH.
Data set [4] in a line: Apparent permeability from apical to basolateral side in MDCK cells at 10 uM incubated for 3 hrs by LC-MS/MS analysis. The format is ADME, cell-based, Canis lupus familiaris. The following applies: dog.
Data set [5] can be described thus: Clearance in Sprague-Dawley rat at 0.2 mg/kg, iv measured upto 8 hrs by LC-MS/MS analysis. It is filed as ADME, organism-based. The note with it: in vivo.
Data set [6] in a line: Oral bioavailability in Sprague-Dawley rat at 1 mg/kg measured upto 8 hrs by LC-MS/MS analysis. It is filed as ADME, organism-based. The note with it: in vivo.
Data set [7] is described as follows: Unbound clearance in Sprague-Dawley rat at 1 mg/kg, po measured upto 8 hrs by LC-MS/MS analysis. The format is ADME, organism-based. The note with it: in vivo.
Data set [8] can be described thus: Clearance in Beagle dog at 1 mg/kg, iv measured upto 24 hrs by LC-MS/MS analysis. It is filed as ADME, organism-based, Canis lupus familiaris. The note with it: in vivo.
Data set [9] is described as follows: Oral bioavailability in Beagle dog at 2 mg/kg measured upto 24 hrs by LC-MS/MS analysis. The format is ADME, organism-based, Canis lupus familiaris. The note with it: in vivo.
The nature of data set [10]: Metabolic stability in dog Hepatocyte assessed as intrinsic clearance at 1 uM measured upto 60 mins by LC-MS/MS analysis. It is filed as ADME, cell-based, Canis lupus familiaris. The note with it: hepatocytes, read-out: CLH.
Data set [11] is described as follows: Metabolic stability in rat Hepatocyte assessed as intrinsic clearance at 1 uM measured upto 60 mins by LC-MS/MS analysis. The format is ADME, cell-based. The note with it: hepatocytes, read-out: CLH.
The nature of data set [12]: Metabolic stability in human Hepatocyte assessed as intrinsic clearance at 1 uM measured upto 60 mins by LC-MS/MS analysis. The format is ADME, cell-based. The following applies: hepatocytes, read-out: CLH.
Data set [13] can be described thus: Metabolic stability in dog liver microsomes assessed as intrinsic clearance at 1 uM measured upto 60 mins by LC-MS/MS analysis. The note with it: read-out: CLH. It is filed as ADME, Canis lupus familiaris, Microsome.
A short description of data set [14]: Metabolic stability in human Hepatocyte assessed as compound hydrolysis at 5 uM incubated for 3 hrs by LC-MS/MS analysis. It is filed as ADME, cell-based. The note with it: hepatocytes, read-out: Drug degradation. The procedure, abridged: (§1)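 Compound incubated at 5 μM in cryopreserved hepatocytes (∼1.0 × 10^6 cells/mL) for 3 h; percent amide hydrolysis determined.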

Data set [15] in a line: Metabolic stability in rat Hepatocyte assessed as compound hydrolysis at 5 uM incubated for 3 hrs by LC-MS/MS analysis. It is filed as ADME, cell-based. The note with it: hepatocytes, read-out: Drug degradation. A digest of the protocol: as §1
A short description of data set [16]: Metabolic stability in dog Hepatocyte assessed as compound hydrolysis at 5 uM incubated for 3 hrs by LC-MS/MS analysis. It is filed as ADME, cell-based, Canis lupus familiaris. The following applies: hepatocytes, read-out: Drug degradation. The procedure, abridged:
as §1

Data set [17] is described as follows: Oral bioavailability in Beagle dog at 5 mg/kg measured upto 24 hrs by LC-MS/MS analysis. The format is ADME, organism-based, Canis lupus familiaris. The note with it: in vivo.

In data set [1], `Cn1cc(-c2ccnc(-n3ncc4cc(C(C)(C)C)cc(F)c4c3=O)c2CO)cc(NC(=O)[C@H]2C[C@@H]2F)c1=O` yielded a logD of 3. Besides, the CLint scaled at 1 µM in data set [2] came out at 8.5 mL/min/kg; in [3] it was 14 mL/min/kg. In addition, the Papp A→B at 3 h, 10 µM in data set [4] worked out at 10.8 ×10⁻⁶ cm/s.
Compound `Cn1cc(-c2ccnc(-n3ncc4cc(C(C)(C)C)cc(F)c4c3=O)c2CO)cc(NC(=O)[C@@H]2C[C@@H]2F)c1=O` gave a logD in data set [1] of 1.6. The CLint scaled at 1 µM is 8 mL/min/kg in [2]; 11 mL/min/kg in data set [3]; less than 21 mL/min/kg in data set [10]; 11 mL/min/kg in data set [11]; 6.2 mL/min/kg in [12]; 20 mL/min/kg in data set [13]. For the same compound, the Papp A→B at 3 h, 10 µM in data set [4] fell in the range of 12.1 to 12.5 ×10⁻⁶ cm/s. Besides, the values for the clearance in data set [5] and in data set [8] were 15 mL/min/kg and 2 mL/min/kg, respectively. Besides, the bioavailability in [6] amounted to 40%; in data set [9], 123%. Moreover, in [7], the CL free worked out at 326 mL/min/kg. In addition, the metabolised at 3 h, 5 µM in data set [14], in data set [15] and in data set [16] was not above 1% each time.
`Cn1cc(-c2ccnc(N3CCn4c(cc5c4CC(C)(C)C5)C3=O)c2CO)cc(NC(=O)C2(F)CC2)c1=O` displayed a logD in [1] of 2.5.
On the same count and under the same terms, the value for `Cn1cc(-c2cc(F)cc(-n3ncc4cc(C(C)(C)C)cc(F)c4c3=O)c2CO)cc(NC(=O)[C@H]2C[C@H]2F)c1=O` was 2.
`Cn1cc(-c2ccnc(-n3ncc4cc(C(C)(C)C)cc(F)c4c3=O)c2CO)cc(NC(=O)[C@@H]2C[C@H]2F)c1=O` displayed a pH-dependent lipophilicity (logD) in data set [1] of 2.5. Also, the CLint scaled at 1 µM amounted to 4.6 mL/min/kg in data set [2] and 15 mL/min/kg in data set [3]. Besides, the Papp A→B at 3 h, 10 µM in data set [4] is 14 ×10⁻⁶ cm/s.
`Cn1cc(-c2ccnc(N3CCn4c(cc5c4CC(C)(C)C5)C3=O)c2CO)cc(NC(=O)C2CCC2)c1=O`: the logD in data set [1] amounted to 3.3.
For the compound `Cn1cc(-c2ccnc(N3CCc4c(cc5n4CCCC5)C3=O)c2CO)cc(NC(=O)C2CC2)c1=O`, in [1], the logD amounted to 1.2. For the same compound, the CLint scaled at 1 µM was 9.8 mL/min/kg in [2] and 20 mL/min/kg in data set [3].
Compound `COCC(=O)Nc1cc(-c2ccnc(N3CCn4c(cc5c4CC(C)(C)C5)C3=O)c2CO)cn(C)c1=O` displayed a logD in [1] of 1.5.
In [1], `CC(C)C(=O)Nc1cc(-c2ccnc(N3CCn4c(cc5c4CC(C)(C)C5)C3=O)c2CO)cn(C)c1=O` had a logD of 3.2.
Same read-out and setting: in the case of `Cn1cc(-c2ccnc(N3CCn4c(cc5c4CC(C)(C)C5)C3=O)c2CO)cc(NC(=O)C2COC2)c1=O` it was 2.2.
For the compound `Cn1cc(-c2ccnc(-n3ncc4cc(C(C)(C)C)cc(F)c4c3=O)c2CO)cc(NC(=O)C2CC2)c1=O`, the logD in [1] was determined as 2.5. Moreover, the CLint scaled at 1 µM in [2] stood at 3.2 mL/min/kg; in [3], 13 mL/min/kg. Also, the Papp A→B at 3 h, 10 µM in data set [4] came out at 13.5 ×10⁻⁶ cm/s.
`Cn1cc(-c2ccnc(N3CCn4c(cc5c4CC(C)(C)C5)C3=O)c2CO)cc(NC(=O)C2(O)CC2)c1=O` came in with a logD in [1] of 1.8.
Same read-out and setting: the value for `Cn1cc(-c2cc(F)cc(-n3ncc4cc(C(C)(C)C)cc(F)c4c3=O)c2CO)cc(NC(=O)[C@@H]2C[C@@H]2F)c1=O` was 2.8; that for `Cn1cc(-c2ccnc(N3CCn4c(cc5c4CC(C)(C)C5)C3=O)c2CO)cc(NC(=O)c2cccnc2)c1=O` was 2; that for `Cn1cc(-c2ccnc(N3CCn4c(cc5c4CC(C)(C)C5)C3=O)c2CO)cc(NC(=O)[C@@H]2C[C@@H]2F)c1=O` was 2.5.
Same read-out and setting: the value for `Cn1cc(-c2ccnc(N3CCn4c(cc5c4CC(C)(C)C5)C3=O)c2CO)cc(NC(=O)[C@H]2C[C@H]2F)c1=O` was 2.3.
On to `Cn1cc(-c2ccnc(N3CCn4c(cc5c4CC(C)(C)C5)C3=O)c2CO)cc(NC(=O)C2CC2)c1=O`, for which, in data set [1], the logD worked out at 3. The CLint scaled at 1 µM in data set [2] turned out to be 5.3 mL/min/kg; in [3], 7.2 mL/min/kg.
In turn, `Cn1cc(-c2ccnc(N3CCn4c(cc5c4CC(C)(C)C5)C3=O)c2CO)cc(NC(=O)[C@@H]2CCCO2)c1=O` came in with a logD in data set [1] of 2.1.
On the same count and under the same terms, the value for `CC(=O)Nc1cc(-c2ccnc(N3CCn4c(cc5c4CC(C)(C)C5)C3=O)c2CO)cn(C)c1=O` was 2.1.
In turn, `Cn1nc(-c2ccnc(-n3ncc4cc(C(C)(C)C)cc(F)c4c3=O)c2CO)cc(NC(=O)[C@@H]2C[C@@H]2F)c1=O` showed a logD in data set [1] of 1.7. The CLint scaled at 1 µM in [2] came to 7.4 mL/min/kg; in data set [3], 16 mL/min/kg.
For `Cn1cc(-c2ccnc(N3CCn4c(cc5c4CC(C)(C)C5)C3=O)c2CO)cc(NC(=O)CC2CC2)c1=O`, the logD in data set [1] came to 3.4.
In [1], `Cn1cc(-c2ccnc(-n3ncc4cc(C(C)(C)C)cc(F)c4c3=O)c2CO)nc(NC(=O)[C@@H]2C[C@@H]2F)c1=O` registered a logD of 1.3. Also, the CLint scaled at 1 µM in data set [2] is less than 3.9 mL/min/kg; in [3], 13 mL/min/kg.
For `Cn1cc(-c2ccnc(N3CCn4c(cc5c4CC(C)(C)C5)C3=O)c2CO)cc(NC(=O)CN2CCOCC2)c1=O`, in data set [1], the logD came out at 2.3.
Turning to `Cn1cc(-c2ccnc(-n3ncc4cc(C(C)(C)C)cc(F)c4c3=O)c2CO)cc(NC(=O)[C@H]2C[C@H]2F)c1=O`, the logD in [1] is 2. Also, the CLint scaled at 1 µM turned out to be 5.5 mL/min/kg in data set [2] and 11 mL/min/kg in data set [3]. Also, the Papp A→B at 3 h, 10 µM in [4] came out at 6.4 ×10⁻⁶ cm/s.
Consider `CCC(=O)Nc1cc(-c2ccnc(N3CCn4c(cc5c4CC(C)(C)C5)C3=O)c2CO)cn(C)c1=O`, for which the logD in [1] came to 2.5.
On to `Cn1cc(-c2ccnc(-n3ncc4c5c(sc4c3=O)CCCC5)c2CO)cc(NC(=O)C2CC2)c1=O`, for which, in [1], the logD amounted to 2.1. Besides, the CLint scaled at 1 µM in [2] is 7.4 mL/min/kg; in data set [3], 8.4 mL/min/kg.
In data set [1], `CCCC(=O)Nc1cc(-c2ccnc(N3CCn4c(cc5c4CC(C)(C)C5)C3=O)c2CO)cn(C)c1=O` showed a logD of 2.6.
`C[C@H]1CN(C2COC2)CCN1c1ccc(Nc2cc(-c3ccnc(N4CCn5c(cc6c5CC(C)(C)C6)C4=O)c3CO)cn(C)c2=O)nc1` [FENEBRUTINIB]: the logD in data set [1] came out at 1.6. Besides, the CLint scaled at 1 µM in data set [2] was 9.5 mL/min/kg; in data set [3], 14 mL/min/kg; in [10], less than 21 mL/min/kg; in data set [11], 10 mL/min/kg; in data set [12] it was 9.3 mL/min/kg; in [13], 29 mL/min/kg. In addition, the Papp A→B at 3 h, 10 µM in [4] is 15.1 ×10⁻⁶ cm/s. The clearance is 22 mL/min/kg in [5] and 12 mL/min/kg in data set [8]. In addition, the values for the bioavailability in [6] and in data set [17] were 96% and 130%, respectively. In addition, in data set [7], the CL free was found to be 314 mL/min/kg.
